Results from ChEMBL document CHEMBL1126948, “Exploration of neutral endopeptidase active site by a series of new thiol-containing inhibitors” (J Med Chem, 1993).

How the values were obtained:
Neprilysin = molecular target: T1, Neprilysin (Oryctolagus cuniculus, UniProt P08049); assay: Inhibitory concentration was evaluated by Inhibiting 50% of Neutral endopeptidase enzyme (NEP) activity using 20 nM [3H]D-Ala2-Leu-enkephalin as substrate
T1 sequence (P08049 whole entry): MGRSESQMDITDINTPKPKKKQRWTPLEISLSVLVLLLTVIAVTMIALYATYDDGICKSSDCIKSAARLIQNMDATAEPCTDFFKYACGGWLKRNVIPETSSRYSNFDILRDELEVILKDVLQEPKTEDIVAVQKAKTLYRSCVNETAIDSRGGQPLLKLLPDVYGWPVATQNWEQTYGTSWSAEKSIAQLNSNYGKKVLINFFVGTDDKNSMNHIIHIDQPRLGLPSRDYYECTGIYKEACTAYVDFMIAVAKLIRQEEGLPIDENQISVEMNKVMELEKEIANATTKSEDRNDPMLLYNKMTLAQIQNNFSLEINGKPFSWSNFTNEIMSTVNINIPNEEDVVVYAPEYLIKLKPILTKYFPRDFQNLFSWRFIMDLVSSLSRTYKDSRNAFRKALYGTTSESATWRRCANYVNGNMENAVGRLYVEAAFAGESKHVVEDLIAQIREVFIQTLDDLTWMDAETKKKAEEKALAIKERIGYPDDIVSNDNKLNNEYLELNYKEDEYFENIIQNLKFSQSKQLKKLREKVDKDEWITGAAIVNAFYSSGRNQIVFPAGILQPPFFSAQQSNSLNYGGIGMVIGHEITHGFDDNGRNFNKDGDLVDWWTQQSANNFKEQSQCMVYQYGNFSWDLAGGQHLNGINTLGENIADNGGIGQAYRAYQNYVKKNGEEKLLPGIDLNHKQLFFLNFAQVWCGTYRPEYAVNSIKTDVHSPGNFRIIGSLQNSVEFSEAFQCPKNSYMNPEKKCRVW
Summary of the method: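 NEP purified to homogeneity from rabbit kidney, final 1 pmol/100 μL. Preincubated 15 min at 25 °C with or without increasing inhibitor concentrations in 50 mM Tris-HCl pH 7.4. [3H]-D-Ala2-Leu-enkephalin added to a final 20 nM. Stopped after 30 min with 0.5 M HCl. Tritiated metabolites separated on polystyrene beads. IC50 by log probit of five concentrations, mean ± SEM of three independent experiments.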

[1] = molecular target: T2, Angiotensin-converting enzyme (Homo sapiens, UniProt P12821); assay: Inhibitory concentration was evaluated by inhibiting 50% of Angiotensin I Converting Enzyme activity using 50 uM N-Cbz-Phe-His-Leu as substrate
Summary of the method: (§1)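 Recombinant human ACE preincubated 15 min at 37 °C with various inhibitor concentrations in 50 mM Tris-HCl pH 7.4. N-Cbz-Phe-His-Leu then added to a final 0.05 mM. Reaction ran 15 min and was stopped with 2 M NaOH. His-Leu measured fluorimetrically (ex 365, em 495 nm) against a His-Leu calibration curve. IC50 by log probit of five concentrations, mean ± SEM of three independent experiments.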

[2] = molecular target: T2, Angiotensin-converting enzyme; assay: Inhibitory concentration was evaluated by Inhibiting 50% of Angiotensin I converting enzyme activity using 50 uM N-Cbz-Phe-His-Leu as substrate
[3] = molecular target: T2, Angiotensin-converting enzyme; assay: Inhibitory concentration was evaluated by inhibiting 50% of Angiotensin I Converting Enzyme activity using 50 micro M N-Cbz-Phe-His-Leu as substrate; summary of the method: as §1

T2 sequence (P12821 whole entry): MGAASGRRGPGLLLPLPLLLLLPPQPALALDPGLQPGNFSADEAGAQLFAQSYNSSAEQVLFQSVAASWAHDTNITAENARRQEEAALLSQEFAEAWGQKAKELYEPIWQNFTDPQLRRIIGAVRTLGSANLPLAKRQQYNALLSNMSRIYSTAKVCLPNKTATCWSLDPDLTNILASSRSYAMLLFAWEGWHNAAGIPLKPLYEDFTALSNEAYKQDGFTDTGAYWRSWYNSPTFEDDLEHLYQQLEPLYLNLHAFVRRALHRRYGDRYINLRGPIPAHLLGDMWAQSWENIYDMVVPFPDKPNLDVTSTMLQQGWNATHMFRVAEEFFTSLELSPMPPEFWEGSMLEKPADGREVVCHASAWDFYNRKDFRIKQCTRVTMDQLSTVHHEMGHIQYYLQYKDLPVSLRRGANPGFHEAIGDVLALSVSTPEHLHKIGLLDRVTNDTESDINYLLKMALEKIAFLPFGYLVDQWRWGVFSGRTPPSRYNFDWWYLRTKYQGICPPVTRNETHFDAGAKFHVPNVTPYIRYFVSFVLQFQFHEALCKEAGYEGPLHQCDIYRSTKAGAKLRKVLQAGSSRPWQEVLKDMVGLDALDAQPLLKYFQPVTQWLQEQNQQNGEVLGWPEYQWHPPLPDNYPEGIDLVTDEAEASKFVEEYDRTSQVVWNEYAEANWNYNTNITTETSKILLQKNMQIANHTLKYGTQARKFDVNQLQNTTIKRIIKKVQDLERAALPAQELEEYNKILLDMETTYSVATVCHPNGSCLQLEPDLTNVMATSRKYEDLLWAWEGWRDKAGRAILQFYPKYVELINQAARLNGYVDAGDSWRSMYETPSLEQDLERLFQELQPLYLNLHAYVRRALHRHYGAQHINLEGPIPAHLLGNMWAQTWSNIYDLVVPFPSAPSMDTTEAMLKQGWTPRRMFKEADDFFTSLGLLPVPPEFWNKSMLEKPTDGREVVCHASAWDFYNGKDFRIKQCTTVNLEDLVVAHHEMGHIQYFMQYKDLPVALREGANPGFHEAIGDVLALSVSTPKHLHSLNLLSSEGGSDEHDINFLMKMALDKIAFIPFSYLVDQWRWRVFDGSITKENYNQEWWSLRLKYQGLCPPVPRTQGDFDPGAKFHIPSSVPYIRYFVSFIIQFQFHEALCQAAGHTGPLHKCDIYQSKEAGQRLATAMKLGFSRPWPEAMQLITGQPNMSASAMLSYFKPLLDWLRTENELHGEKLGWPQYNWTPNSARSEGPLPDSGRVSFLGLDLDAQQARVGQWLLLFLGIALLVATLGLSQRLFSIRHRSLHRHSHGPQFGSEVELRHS

Molecule `CC(C)CC(S)C(Cc1ccccc1)C(=O)NC(Cc1ccc(O)cc1)C(=O)O` (stereo not given) has an IC50 (Neprilysin) of 26 nM and an IC50 [1] of 710 nM.

Work on `CC(C)C(C(=O)NC(Cc1ccc(O)cc1)C(=O)O)C(S)CCc1ccccc1` (stereo not given) yielded an IC50 (Neprilysin) of 53 nM and an IC50 [1] of 4500 nM.

For `CCC(C)C(NC(=O)C(Cc1ccccc1)C(C)S)C(=O)NC(Cc1ccc(O)cc1)C(=O)O` (stereo not given), the IC50 (Neprilysin) was 380 nM and the IC50 [2] was 300 nM.

`CC(C)CC(S)CC(=O)NC(Cc1ccccc1)C(=O)O` (stereo not given) gave an IC50 (Neprilysin) of 37 nM and an IC50 [1] of 10000 nM.

Molecule `CC(C)CC(S)[C@H](Cc1ccccc1)C(=O)N[C@@H](C)C(=O)O` (stereo not given in full) has an IC50 (Neprilysin) of 40 nM and an IC50 [1] of 4000 nM.

With `CCCCC(NC(=O)C(Cc1ccccc1)C(C)S)C(=O)NC(Cc1ccc(O)cc1)C(=O)O` (stereo not given) the IC50 (Neprilysin) was 50 nM and the IC50 [2] was 6100 nM.

For `CC(C)C[C@@H](S)[C@H](Cc1ccccc1)C(=O)N[C@@H](C)C(=O)O`, the IC50 (Neprilysin) was 20 nM and the IC50 [1] was 5000 nM.

`O=C(O)C(Cc1ccc(O)cc1)NC(=O)C(Cc1ccccc1)C(S)CCc1ccccc1` (stereo not given) was tested, and the IC50 (Neprilysin) was 180 nM and the IC50 [1] was 1600 nM.

`CC(C)C(NC(=O)C(Cc1ccccc1)C(C)S)C(=O)NC(Cc1ccc(O)cc1)C(=O)O` (stereo not given) showed an IC50 (Neprilysin) of 320 nM and an IC50 [2] of 1300 nM.

Work on `CC(C)C[C@H](S)[C@H](Cc1ccccc1)C(=O)N[C@@H](C)C(=O)O` yielded an IC50 (Neprilysin) of 35 nM and an IC50 [1] of 10000 nM.

`CC(C)C[C@H](S)[C@@H](Cc1ccccc1)C(=O)N[C@@H](C)C(=O)O` gave an IC50 (Neprilysin) of 3.6 nM and an IC50 [3] of 16100 nM.

`CC(S)C(Cc1ccccc1)C(=O)NCC(=O)O` (stereo not given) gave an IC50 (Neprilysin) of 50 nM and an IC50 [2] of 11000 nM.

`CC(C)CC(S)CC(=O)NC(Cc1ccccc1)C(=O)NC(Cc1ccc(O)cc1)C(=O)O` (stereo not given) showed an IC50 (Neprilysin) of 50 nM and an IC50 [2] of 2800 nM.

For `CC(NC(=O)C(Cc1ccccc1)C(S)CCc1ccccc1)C(=O)O` (stereo not given), the IC50 (Neprilysin) was 44 nM and the IC50 [1] was 4000 nM.

In the case of `CC(C)CC(S)C(Cc1ccccc1)C(=O)NC(C)C(=O)O` (stereo not given), the IC50 (Neprilysin) is reported as 14 nM and the IC50 [1] is reported as 12000 nM.
